From ChEMBL document CHEMBL3112463, “Synthesis and biological activity of polyalthenol and pentacyclindole analogues” (2014) come the findings set out here.

Bounds are passed on as bounds.

Holding throughout (assay type): functional
One assay deals with WiDr. Put plainly: Antiproliferative activity against human WiDr cells assessed as growth inhibition after 48 hrs by SRB assay. Summed up:
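WiDr cells seeded at 20,000 cells/well after trypsinization into antibiotic-containing medium (trypan blue viability >97%). Culture at 37 °C, 5% CO₂ with foetal calf serum and 2 mM L-glutamine. Exposure to triplicate compound dilutions from DMSO stocks (0.25% v/v DMSO control) started day 1, lasting 48 h. Fixed with ice-cold 50% TCA, 60 min at 4 °C, then SRB, OD 492 nm background-subtracted.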
A general note: Sulforhodamine B stains cellular protein and so reports cell mass.

The next assay has as its system T47D. Put plainly: Antiproliferative activity against human T47D cells assessed as growth inhibition after 48 hrs by SRB assay. The method, boiled down:
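T-47D cells grown at 37 °C, 5% CO₂ in serum- and 2 mM L-glutamine-containing medium. Trypsinized, viability >97% by trypan blue, seeded at 15,000 cells/well. Compounds added day 1 in triplicate dilutions (DMSO vehicle 0.25% v/v as control) for 48 h. Cold 50% TCA fixation 60 min at 4 °C, SRB read at 492 nm with blank correction.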

The subject of another assay is A549. In words: Antiproliferative activity against human A549 cells assessed as growth inhibition after 48 hrs by SRB assay. The note with it: A549, 48 h. The method, boiled down: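 Cells kept in medium with foetal calf serum and 2 mM L-glutamine at 37 °C, 5% CO₂. Trypsinized, resuspended in penicillin/streptomycin medium, >97% trypan blue viability, seeded at 10,000 cells/well. Compounds from DMSO stocks (0.25% v/v DMSO control), triplicate dilutions, added day 1 for 48 h. Fixed with cold 50% TCA for 60 min at 4 °C, then SRB staining, OD 492 nm, background corrected.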

The subject of the next assay is SW1573. In words: Antiproliferative activity against human SW1573 cells assessed as growth inhibition after 48 hrs by SRB assay. The note with it: SW1573, 48 h. The method, boiled down:
(§1)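 Cells maintained at 37 °C, 5% CO₂ in medium with foetal calf serum and 2 mM L-glutamine. Trypsinized into antibiotic medium, >97% viable by trypan blue, plated at 10,000 cells/well. Triplicate dilutions from DMSO stocks (0.25% v/v DMSO control) added on day 1 for 48 h. TCA fixation (50%, 4 °C, 60 min), SRB stain, OD 492 nm corrected for medium-only blank.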

The nature of assay [1]: Antiproliferative activity against human HBL100 cells assessed as growth inhibition after 48 hrs by SRB assay. The note with it: HBL-100, 48 h. Summed up: as §1
The next assay deals with HeLa. Put plainly: Antiproliferative activity against human HeLa cells assessed as growth inhibition after 48 hrs by SRB assay. The method, boiled down:
as §1

As a reminder, the GI50 is the concentration at which growth is held to half of that of the control. As for `COC(=O)[C@@]1(C)CC[C@@H]2C3=C1CC[C@@H](C)[C@]3(C)C[C@@H]1c3cc(Br)ccc3N[C@H]21`, the GI50 was found to be 55 µM in the assay with WiDr; 31 µM with T47D; 40 µM in the assay with A549; 45 µM in the assay with SW1573; 34 µM in assay [1]; 25 µM in the assay on HeLa.

Take `COC(=O)[C@@]1(C)CCC=C2[C@@H]1CC[C@@H](C)[C@]2(C)Cc1c[nH]c2ccc(C)cc12`: the GI50 in the assay with WiDr is 22 µM; with T47D, 20 µM; with A549, 17 µM; in the assay with SW1573, 15 µM; in assay [1] it was 18 µM; with HeLa, 14 µM.

For `COC(=O)[C@@]1(C)CCC=C2[C@@H]1CC[C@@H](C)[C@]2(C)Cc1c[nH]c2ccc(Cl)cc12`, the GI50 was 20 µM with WiDr; 17 µM in the assay with T47D; 16 µM in the assay with A549; 11 µM in the assay with SW1573; 17 µM in assay [1]; 11 µM in the assay with HeLa.

In the case of `COC(=O)[C@@]1(C)CCC=C2[C@@H]1CC[C@@H](C)[C@]2(C)Cc1c[nH]c2c(C)cccc12`, the GI50 in the assay with WiDr is 26 µM; with T47D it was 18 µM; with A549, 11 µM; in the assay with SW1573 it was 7.8 µM; in assay [1], 8 µM; with HeLa, 4.9 µM.

In the case of `COC(=O)[C@@]1(C)CCC=C2[C@@H]1CC[C@@H](C)[C@]2(C)Cc1c[nH]c2c(Br)cccc12`, the GI50 is 32 µM with WiDr; 24 µM in the assay on T47D; 22 µM in the assay with A549; 14 µM in the assay on SW1573; 18 µM in assay [1]; 13 µM in the assay on HeLa.

For the compound `COC(=O)[C@@]1(C)CCC=C2[C@@H]1CC[C@@H](C)[C@]2(C)Cc1c[nH]c2c(Cl)cccc12`, the GI50 in the assay on WiDr amounted to 31 µM; in the assay on T47D it was 24 µM; with A549, 22 µM; with SW1573 it was 14 µM; in assay [1] it was 19 µM; with HeLa it was 14 µM.

Regarding `COC(=O)[C@@]1(C)CCC=C2[C@@H]1CC[C@@H](C)[C@]2(C)Cc1c(C)[nH]c2ccc(C)cc12`, the GI50 in the assay on WiDr turned out to be 28 µM; in the assay on T47D it was 31 µM; with A549 it was 26 µM; in the assay on SW1573 it was 18 µM; in assay [1], 25 µM; in the assay on HeLa, 17 µM.

Turning to `COC(=O)[C@@]1(C)CCC=C2[C@@H]1CC[C@@H](C)[C@]2(C)Cc1c(C)[nH]c2ccc(C(F)(F)F)cc12`, the GI50 turned out to be 21 µM with WiDr; 21 µM in the assay on T47D; 17 µM with A549; 15 µM in the assay with SW1573; 16 µM in assay [1]; 12 µM with HeLa.

Turning to `COC(=O)[C@@]1(C)CCC=C2[C@@H]1CC[C@@H](C)[C@]2(C)Cc1c(C)[nH]c2c(C)cccc12`, the GI50 turned out to be 21 µM in the assay with WiDr; 19 µM in the assay with T47D; 14 µM in the assay on A549; 15 µM with SW1573; 16 µM in assay [1]; 14 µM with HeLa.

Turning to `COC(=O)[C@@]1(C)CCC=C2[C@@H]1CC[C@@H](C)[C@]2(C)Cc1c(C)[nH]c2c(Br)cccc12`, the GI50 was 38 µM in the assay on WiDr; 31 µM with T47D; 27 µM in the assay on A549; 25 µM in the assay with SW1573; 27 µM in assay [1]; 22 µM with HeLa.

Take `COC(=O)[C@@]1(C)CCC=C2[C@@H]1CC[C@@H](C)[C@]2(C)Cc1c(C)[nH]c2c(Cl)cccc12`: the GI50 with WiDr was determined as 29 µM; in the assay with T47D it was 27 µM; with A549, 20 µM; in the assay with SW1573 it was 19 µM; in assay [1], 22 µM; in the assay with HeLa, 17 µM.

Regarding `COC(=O)[C@@]1(C)CCC=C2[C@@H]1CC[C@@H](C)[C@]2(C)Cc1c(/C=C/[N+](=O)[O-])[nH]c2ccccc12`, the GI50 in the assay on WiDr worked out at 21 µM; in the assay on T47D, 15 µM; in the assay on A549 it was 13 µM; in the assay with SW1573, 13 µM; in assay [1] it was 16 µM; in the assay with HeLa, 6.9 µM.

`COC(=O)[C@@]1(C)CCC=C2[C@@H]1CC[C@@H](C)[C@]2(C)Cc1c(C)n(C(c2ccccc2)c2ccccc2)c2ccc(Cl)cc12`: the GI50 (in the assay on WiDr; with T47D; in the assay with A549; in the assay with SW1573; in assay [1]; with HeLa) was greater than 100 µM throughout.

As for `COC(=O)[C@@]1(C)CC[C@@H]2C3=C1CC[C@@H](C)[C@]3(C)C[C@@H]1c3ccccc3N[C@H]21`, the GI50 came to 50 µM in the assay with WiDr; 35 µM in the assay with T47D; 39 µM in the assay on A549; 30 µM in the assay on SW1573; 78 µM in assay [1]; 19 µM in the assay on HeLa.

Take `COC(=O)[C@@]1(C)CC[C@@H]2C3=C1CC[C@@H](C)[C@]3(C)C[C@@H]1c3cc(C)ccc3N[C@H]21`: the 50% growth inhibitory concentration (GI50) in the assay on WiDr amounted to 32 µM; in the assay with T47D, 23 µM; with A549, 27 µM; in the assay on SW1573, 23 µM; in assay [1], 15 µM; in the assay with HeLa it was 18 µM.

Regarding `COC(=O)[C@@]1(C)CC[C@@H]2C3=C1CC[C@@H](C)[C@]3(C)C[C@@H]1c3cc(Cl)ccc3N[C@H]21`, the GI50 with WiDr is 48 µM; in the assay with T47D, 28 µM; in the assay on A549, 35 µM; in the assay with SW1573 it was 38 µM; in assay [1] it was 28 µM; in the assay on HeLa it was 23 µM.

As for `COC(=O)[C@@]1(C)CC[C@@H]2C3=C1CC[C@@H](C)[C@]3(C)C[C@@H]1c3cc(F)ccc3N[C@H]21`, the 50% growth inhibitory concentration (GI50) with WiDr was 32 µM; in the assay with T47D, 27 µM; in the assay on A549 it was 25 µM; in the assay on SW1573 it was 27 µM; in assay [1], 18 µM; with HeLa it was 20 µM.

On to `COC(=O)[C@@]1(C)CC[C@@H]2C3=C1CC[C@@H](C)[C@]3(C)C[C@@H]1c3cc(OC)ccc3N[C@H]21`, for which the GI50 in the assay on WiDr came out at 25 µM; in the assay on T47D it was 19 µM; in the assay on A549 it was 22 µM; in the assay with SW1573 it was 25 µM; in assay [1] it was 15 µM; in the assay on HeLa, 20 µM.

Regarding `COC(=O)[C@@]1(C)CC[C@@H]2C3=C1CC[C@@H](C)[C@]3(C)C[C@@H]1c3cccc(C)c3N[C@H]21`, the GI50 worked out at 43 µM in the assay with WiDr; 29 µM in the assay on T47D; 30 µM in the assay with A549; 31 µM with SW1573; 32 µM in assay [1]; 22 µM with HeLa.

For the compound `COC(=O)[C@@]1(C)CC[C@@H]2C3=C1CC[C@@H](C)[C@]3(C)C[C@@H]1c3cccc(Br)c3N[C@H]21`, the GI50 in the assay on WiDr came to 54 µM; in the assay with T47D, 37 µM; in the assay on A549 it was 42 µM; with SW1573, 44 µM; in assay [1], 40 µM; in the assay on HeLa, 22 µM.

Consider `COC(=O)[C@@]1(C)CC[C@@H]2C3=C1CC[C@@H](C)[C@]3(C)C[C@@H]1c3cccc(Cl)c3N[C@H]21`, for which the GI50 in the assay on WiDr stood at 67 µM; in the assay with T47D, 50 µM; with A549, 54 µM; in the assay with SW1573, 49 µM; in assay [1], 52 µM; with HeLa, 31 µM.

`COC(=O)[C@@]1(C)CC[C@@H]2C3=C1CC[C@@H](C)[C@]3(C)Cc1c2[nH]c2ccc(Br)cc12`: the GI50 in the assay with WiDr worked out at 22 µM; in the assay on T47D, 21 µM; in the assay on A549 it was 17 µM; in the assay with SW1573, 12 µM; in assay [1] it was 16 µM; in the assay on HeLa it was 14 µM.

For `COC(=O)[C@@]1(C)CC[C@@H]2C3=C1CC[C@@H](C)[C@]3(C)Cc1c2[nH]c2c(C)cccc12`, the GI50 was found to be 22 µM with WiDr; 23 µM in the assay on T47D; 16 µM in the assay with A549; 16 µM in the assay on SW1573; 13 µM in assay [1]; 12 µM in the assay with HeLa.

`COC(=O)[C@@]1(C)CC[C@@H]2C3=C1CC[C@@H](C)[C@]3(C)Cc1c2[nH]c2c(Br)cccc12`: the GI50 came to 37 µM in the assay with WiDr; 31 µM in the assay with T47D; 35 µM in the assay with A549; 26 µM with SW1573; 26 µM in assay [1]; 18 µM with HeLa.

As for `COC(=O)[C@@]1(C)CC[C@@H]2C3=C1CC[C@@H](C)[C@]3(C)Cc1c2[nH]c2c(Cl)cccc12`, the GI50 in the assay on WiDr is 21 µM; in the assay with T47D it was 21 µM; in the assay on A549, 21 µM; in the assay with SW1573 it was 17 µM; in assay [1], 16 µM; with HeLa, 12 µM.
